# S1P4 ag: activates the human S1P4 receptor. AID 1509. O95977. activation, % at 4.98 µM. S1P4-expressing cell line, agonist reporter assay. actives 0.35% (n = 220,000); in the data active means activation above about 11%;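 further: 0% = DMSO vehicle and 100% = reference agonist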
# NPY-Y1 PAM-ag: human NPY-Y1 potentiation or agonism, primary screen. P25929. AID 1304. actives 0.37% (n = 220,000). NPY-Y1 expressing cells, potentiator/agonist activation. activation, % at 3.6 µM; in the data active means activation above about 33%, passing the limit was not always enough;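 further: cells stimulated with NPY at EC10 then isoproterenol at EC100; 0% = low agonist plus stimulus and 100% = saturating agonist plus stimulus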
# Target sequence (P25929 whole entry, looked up): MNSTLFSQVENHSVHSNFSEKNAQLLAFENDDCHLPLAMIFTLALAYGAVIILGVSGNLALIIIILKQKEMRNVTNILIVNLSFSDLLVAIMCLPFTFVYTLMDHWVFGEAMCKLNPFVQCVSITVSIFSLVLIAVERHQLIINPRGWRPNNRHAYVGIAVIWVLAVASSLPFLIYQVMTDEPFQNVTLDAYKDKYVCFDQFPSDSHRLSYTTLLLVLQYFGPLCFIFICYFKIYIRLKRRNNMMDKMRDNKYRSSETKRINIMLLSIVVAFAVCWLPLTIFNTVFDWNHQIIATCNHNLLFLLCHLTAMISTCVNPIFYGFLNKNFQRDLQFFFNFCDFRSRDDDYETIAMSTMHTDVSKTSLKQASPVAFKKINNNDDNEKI
# NPY Y1 blocker: blocks the human neuropeptide Y Y1 receptor | inhibition, % at 3.6 µM | P25929 | AID 1040 | HEK293-CNG Y1 cells, membrane potential fluorescence; NPY at EC95, then isoproterenol | actives 1% (n = 200,000);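 active means inhibition above the campaign mean inhibition of all tested compounds plus 3 SD, cut at about 20% in these data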;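 further: 0% = DMSO wells given NPY plus isoproterenol and 100% = isoproterenol alone without NPY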
#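 Material: HEK293 cells with Y1 receptor plus CNG channel; times: compound incubation 1 h at room temperature, readout 45 min post-stimulation; signal: fluorescence, membrane potential probe; read-out basis: fluorescence ratio normalized to % inhibition between controls; benchmarks: full-block control isoproterenol-only wells, zero-block control NPY plus isoproterenol wells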
# S1P4 antagonist: human S1P4 receptor antagonism | O95977 | actives 0.26% (n = 220,000) | S1P4-expressing cells, antagonist mode, reporter read-out | inhibition, % at 4.98 µM | AID 1510; in the data active means inhibition above about 29%;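 further: 0% = wells stimulated with agonist and 100% = vehicle wells without agonist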
# NPY-Y2 antag: antagonists of human neuropeptide Y receptor Y2; inhibition, % at 2.7 µM; AID 793; NPY-Y2 expressing cells, antagonist mode; P49146; actives 0.99% (n = 140,000); in the data active means inhibition above about 17%;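 further: 0% = vehicle with agonist challenge and 100% = reference antagonist with challenge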
# NPY2 pot ag: human NPY-Y2 potentiation or agonism, primary screen. cells expressing NPY-Y2, potentiator/agonist read-out. activation, % at 3.6 µM. actives 0.45% (n = 220,000); in the data active means activation above about 27%;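 further: cells stimulated with NPY near EC25 plus isoproterenol at EC100; 0% = vehicle plus submaximal agonist and 100% = vehicle plus saturating agonist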
# * hit, by the source's call; . = not tested or not shown. Shown are actives, neighbours in structure and some others; about 2.4% of the full set was active somewhere.
SMILES,S1P4 ag,NPY-Y1 PAM-ag,NPY Y1 blocker,S1P4 antagonist,NPY-Y2 antag,NPY2 pot ag
Cc1cccn2cc(CCNC(=O)c3cccs3)nc12,0,-7,.,-9,.,-6
CCN(CC)C(=O)C1CC(c2ccc(OC)cc2)=NO1 (configuration not stated),1,9,0,-4,0,-22
Cc1cccc(C)c1Nc1c(-c2ccc(N3CCOCC3)cc2)nc2cnccn12,1,84*,.,12,.,71*
CCN1c2ccccc2-c2nc3ccccc3n2C1c1cccs1 (configuration not stated),2,-10,37*,-19,25*,-9
N#CC1=C(N)Oc2n[nH]c(-c3ccccc3)c2C1c1ccsc1 (configuration not stated),-3,-17,36*,-3,12,-26
O=[N+]([O-])c1ccc2nc(-c3ccc(Cl)cc3)n(OCc3ccccc3)c2c1,2,-1,3,3,2,-3
CCC(NC(C)C)C(O)c1ccc(O)c2[nH]c(=O)ccc12 (configuration not stated),2,76*,-4,-12,3,69*
COc1ccc(C(=O)CSc2nnc(CNC(=O)c3ccco3)n2C)cc1,-1,-16,-3,9,.,0
CNC(=O)c1[nH]cnc1C(=O)N[C@@H](Cc1ccccc1)C(=O)OC(C)(C)C,0,8,5,8,.,-7
Cc1cccc(NC(=O)c2cc(-c3ccc(C)s3)nc3ccccc23)n1,0,-117,28*,-2,23*,-87
Cc1nnc(SCc2nnc(-c3cccs3)o2)n1C1CCCCC1,2,0,5,-13,.,8
O=C(NC1CCCC1)C(c1ccccc1)N(Cc1ccco1)C(=O)Cc1cccs1 (configuration not stated),2,-32,77*,1,39*,-23
CC(C)C(=O)Nc1ccc(N2CCCC2)cc1,1,7,3,-13,2,12
Fc1ccc(-c2nnn(Cc3nc4ccccc4s3)n2)cc1,0,-43,7,-2,11,-21
CCC(C)[C@H](NC(=O)Nc1ccc(C)cc1C)C(=O)O (some centres not stated),0,28,.,6,.,-11
CC(=O)c1sc(NC(=O)C2(F)C(F)(F)C(F)(F)C(F)(F)C(F)(F)C2(F)F)nc1C,0,56*,-4,-2,3,54*
O=C(O)[C@H]1CCCC[C@H]1C(=O)Nc1ccc(Nc2ccccc2)cc1,1,49*,-9,4,-4,34*
Cc1c(C(C)C)c(=O)n(-c2ccc(S(=O)(=O)NC3CCCCC3)cc2)n1C,0,-8,-6,13,.,5
N#Cc1nc(COc2ccc(Cl)cc2)oc1N1CCN(Cc2ccccc2)CC1,0,-49,34*,-1,32*,-37
COc1cc(NC(=O)Nc2ccc(Cl)c(Cl)c2)c(C(=O)O)cc1OC,-1,-6,.,4,.,2
COC(=O)Nc1nc(-c2ccccc2)c(C(=O)c2ccccc2)s1,-4,-18,30*,26,13,-21
Cc1c(Nc2nc(-c3ccccc3)cs2)c(=O)n(-c2ccccc2)n1C,-1,59*,-1,-7,1,78*
O=C(Nc1ccccc1)C1C2CCC3C(CCC21)C3(Cl)Cl (configuration not stated),-4,-1,21*,23,14,-17
CCN(CCn1cccn1)Cc1cn[nH]c1-c1cccc2ccccc12,0,4,.,2,.,-2
C=CCN=c1scc(-c2ccc(F)cc2)n1/N=C/c1ccccn1,-1,60*,-12,-9,6,33*
SMILES,S1P4 ag,NPY-Y1 PAM-ag,NPY Y1 blocker,S1P4 antagonist,NPY-Y2 antag,NPY2 pot ag
CCC(C)(C(=O)NC1CCCCC1)N(Cc1cccs1)C(=O)Cc1cccs1 (configuration not stated),2,-42,59*,-4,39*,1
CCOc1cc(/C=C/C(=O)c2ccc(C)cc2)ccc1OCC(=O)N(C)C,1,1,-1,15,-2,-6
COc1ccc(C(=O)NN(C)c2nc(C(F)(F)F)nc3ccccc23)cc1,0,-16,21*,10,.,-19
CCC(=O)N1CCN(c2ccccc2NC(=O)COc2cc(C)ccc2C(C)C)CC1,-1,-42,31*,7,22*,-11
COCCNC(=O)c1ccc(-c2csc(C)n2)cc1,0,6,3,-11,.,0
COc1cc2c(cc1OC)-c1cc(N3CCc4ccccc43)nc(=O)n1CC2,0,-17,.,-5,.,-27
N#CC(C#N)=C1C=CC=CN1/C(=C\c1ccco1)C(=O)c1ccc(-c2ccccc2)cc1,-3,-48,2,69*,7,-11
CCOc1ccc(-c2cc(N)n(S(=O)(=O)c3cccc4nsnc34)n2)cc1,-1,18,.,-2,.,-19
COc1ccc(C(=O)C(CCCCC(CN(C)C)C(=O)c2ccc(OC)cc2)CN(C)C)cc1 (configuration not stated),-4,-93,21*,-1,22*,-23
Cc1ccc(Cn2c(-c3nonc3N)nc3ccccc32)cc1,1,-41,23*,-40,21*,-8
CCOC(=O)C(=CNc1cccnc1Oc1ccc(C)c2c1CCC2)C(=O)OCC,1,1,.,4,.,3
O=c1cc(NCCCO)c2ccccc2o1,2,110*,10,11,1,72*
Cc1cc(NC(=O)c2c(F)cccc2F)n(-c2nc3ccccc3[nH]2)n1,2,-17,-1,-4,8,-6
Cc1ccc(NC(=O)c2cc(-c3ccc(C)o3)nc3ccccc23)cc1,-1,-187,118*,2,115*,-132
CCOC(=O)CN(C#N)c1nc(N(C)C)nc(N(C)C)n1,2,15,-2,-15,.,1
COc1ccc(C2=NN(C(=O)c3cccc([N+](=O)[O-])c3)C(c3cccc([N+](=O)[O-])c3)C2)cc1 (configuration not stated),-2,-7,3,-1,4,3
O=C(NCc1ccc2c(c1)OCO2)c1cc([N+](=O)[O-])ccc1N1CCCCC1,3,-21,25*,0,23*,-1
c1ccc2c(N3CCOCC3)nc(N3CCOCC3)nc2c1,-2,-32,3,-2,0,0
O=S(=O)(c1cccc2cccnc12)N(CCO)CCO,0,36*,1,-5,0,6
CC1CCC(C(C)C)C(OCC(O)CNC(C)C)C1 (configuration not stated),0,107*,.,10,.,98*
O=C(/C=C/c1ccc(Cl)cc1)NC(=S)NN1CCCCC1c1cccnc1 (configuration not stated),4,-34,2,-4,40*,-6
Cc1ccc(OCC(O)CN2CCN(CC(O)COC(C)C)CC2)c(C(C)(C)C)c1 (configuration not stated),-1,96*,-15,-12,5,93*
CC(C)(C)c1cc(=O)n(-c2ccccc2)[nH]1,0,-3,3,3,1,10
CCC(=O)N(Cc1c(C)nn(-c2ccccc2)c1Cl)c1ccc(Cl)cc1,2,-14,29*,-7,19*,-11
